Results taken from ChEMBL document CHEMBL1141248, “Filiasparosides A-D, cytotoxic steroidal saponins from the roots of Asparagus filicinus” (J Nat Prod, 2007).
Converted amounts (≈) assume the structure as drawn.

Experiments:
MCF7 = experiment: Cytotoxicity against human MCF7 cells after 2 days; type: functional, cell-based; details: MCF7, 48 h
Outline: (§1)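 Growth inhibition under continuous exposure for 2 days. Stock solutions were made in DMSO and kept at -70 °C, then diluted into culture medium to a final DMSO of ≤1% (v/v). EC50 was taken as the concentration giving 50% growth inhibition.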

A549 = experiment: Cytotoxicity against human A549 cells after 2 days; type: functional, cell-based; details: A549, 48 h; outline: as §1

SMILES	EC50 (MCF7) [mg/L]	EC50 (A549) [mg/L]
C[C@H]1CC[C@@]2(OC1)O[C@H]1C[C@H]3[C@@H]4CC[C@@H]5C[C@@H](O[C@@H]6O[C@H](CO)[C@@H](O[C@@H]7O[C@@H](C)[C@H](O)[C@@H](O)[C@H]7O)[C@H](O)[C@H]6O[C@H]6OC[C@H](O)[C@@H](O)[C@@H]6O)CC[C@]5(C)[C@H]4CC[C@]3(C)[C@H]1[C@@H]2C	3 (≈ 3.5 µM)	2.3 (≈ 2.68 µM)
C[C@@H]1CC[C@@]2(OC1)O[C@H]1C[C@H]3[C@@H]4CC[C@H]5C[C@@H](O[C@@H]6O[C@H](CO[C@@H]7OC[C@H](O)[C@H](O)[C@H]7O)[C@@H](O)[C@H](O)[C@H]6O)CC[C@]5(C)[C@H]4CC(=O)[C@]3(C)[C@H]1[C@@H]2C [FILIASPAROSIDE B]	16.8 (≈ 23.2 µM)	16.4 (≈ 22.6 µM)
COc1cc([C@@H]2c3cc4c(cc3[C@@H](O[C@@H]3O[C@@H]5CO[C@@H](C)O[C@H]5[C@H](O)[C@H]3O)[C@H]3COC(=O)[C@H]23)OCO4)cc(OC)c1O [ETOPOSIDE]	2.8 (≈ 4.76 µM)	0.8 (≈ 1.36 µM)
C[C@H]1CC[C@@]2(OC1)O[C@H]1C[C@H]3[C@@H]4CC[C@@H]5C[C@@H](O[C@@H]6O[C@H](CO[C@@H]7OC[C@H](O)[C@H](O)[C@H]7O)[C@@H](O)[C@H](O)[C@H]6O)CC[C@]5(C)[C@H]4CC[C@]3(C)[C@H]1[C@@H]2C [FILIASPAROSIDE D]	10.3 (≈ 14.5 µM)	2.4 (≈ 3.38 µM)
C[C@@H]1CC[C@@]2(OC1)O[C@H]1C[C@H]3[C@@H]4CC[C@H]5C[C@@H](O[C@@H]6O[C@H](CO[C@@H]7OC[C@H](O)[C@H](O)[C@H]7O)[C@@H](O[C@@H]7OC[C@@H](O)[C@H](O)[C@H]7O)[C@H](O)[C@H]6O)CC[C@]5(C)[C@H]4CC(=O)[C@]3(C)[C@H]1[C@@H]2C [FILIASPAROSIDE A]	11.2 (≈ 13.1 µM)	13.3 (≈ 15.5 µM)
C[C@H]1CC[C@@]2(OC1)O[C@H]1C[C@H]3[C@@H]4CC[C@@H]5C[C@@H](O[C@@H]6O[C@H](CO)[C@@H](O[C@@H]7OC[C@@H](O)[C@H](O)[C@H]7O)[C@H](O)[C@H]6O)CC[C@]5(C)[C@H]4CC[C@]3(C)[C@H]1[C@@H]2C [ASPAFILIOSIDE A]	> 20	9.4 (≈ 13.2 µM)
